Columns and labels:
[1] = Half life for the spontaneous hydrolysis in buffer was measured; format: ADME
Method in brief: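 Inhibitor (0.1 mM final) in 0.05 M Tris pH 7.8 with 10% v/v Me2SO. Spontaneous hydrolysis followed as absorbance rise at 270 nm (phenoxy), 280 nm (4-chlorophenoxy) or 277 nm (4-fluorophenoxy). Half-lives from first-order plots of ln(Af − At) vs time, Af being final absorbance of monophenyl ester plus phenol.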

[2] = molecular target: Dipeptidyl peptidase 4 (Homo sapiens) (UniProt P27487)
Sequence of Dipeptidyl peptidase 4 (Homo sapiens) (P27487 whole entry, looked up): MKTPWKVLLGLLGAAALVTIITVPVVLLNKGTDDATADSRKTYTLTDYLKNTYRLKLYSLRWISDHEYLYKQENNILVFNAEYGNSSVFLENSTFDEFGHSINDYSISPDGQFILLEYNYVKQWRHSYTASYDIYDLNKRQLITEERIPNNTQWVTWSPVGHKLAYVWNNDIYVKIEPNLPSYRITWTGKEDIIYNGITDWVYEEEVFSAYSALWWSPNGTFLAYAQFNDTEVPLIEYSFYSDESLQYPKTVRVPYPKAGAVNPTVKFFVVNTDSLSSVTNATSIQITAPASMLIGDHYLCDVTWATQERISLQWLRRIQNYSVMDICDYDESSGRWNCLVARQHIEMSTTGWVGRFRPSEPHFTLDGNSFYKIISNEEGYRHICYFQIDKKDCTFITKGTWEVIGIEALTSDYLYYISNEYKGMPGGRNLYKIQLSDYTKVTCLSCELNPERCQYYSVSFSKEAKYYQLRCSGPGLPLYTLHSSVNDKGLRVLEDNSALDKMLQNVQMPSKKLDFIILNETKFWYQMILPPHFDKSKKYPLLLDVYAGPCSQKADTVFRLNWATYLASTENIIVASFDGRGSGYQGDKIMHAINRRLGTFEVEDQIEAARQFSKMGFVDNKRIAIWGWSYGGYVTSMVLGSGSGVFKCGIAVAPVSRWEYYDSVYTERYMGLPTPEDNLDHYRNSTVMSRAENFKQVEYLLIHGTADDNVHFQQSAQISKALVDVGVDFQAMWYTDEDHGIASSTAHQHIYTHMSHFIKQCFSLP

[3] = molecular target: Chymotrypsinogen A (Bos taurus) (UniProt P00766); assay: The second order inhibition rate constant for the compound was measured against chymotrypsinogen
[4] = molecular target: Cathepsin B (Homo sapiens) (UniProt P07858); assay: The second order inhibition rate constant for the compound was measured against cathepsin B; NI-No inhibition after 30 min of incubation of enzyme with inhibitor
Method in brief: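 Cathepsin B incubated with inhibitor in 100 mM KH2PO4, 1.33 mM EDTA, 2.7 mM fresh cysteine pH 6.0, 8-9% Me2SO, 23 °C. Aliquots assayed with Z-Arg-Arg-AMC, fluorescence at ex 380/em 460 nm. kobs from ln v/v0 vs time. NI means no inhibition after 30 min.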

Papain (Carica papaya) = molecular target: T1, Papain (Carica papaya) (UniProt P00784); assay: The second order inhibition rate constant for the compound was measured against papain; NI-No inhibition after 30 min of incubation of enzyme with inhibitor
T1 sequence (whole entry): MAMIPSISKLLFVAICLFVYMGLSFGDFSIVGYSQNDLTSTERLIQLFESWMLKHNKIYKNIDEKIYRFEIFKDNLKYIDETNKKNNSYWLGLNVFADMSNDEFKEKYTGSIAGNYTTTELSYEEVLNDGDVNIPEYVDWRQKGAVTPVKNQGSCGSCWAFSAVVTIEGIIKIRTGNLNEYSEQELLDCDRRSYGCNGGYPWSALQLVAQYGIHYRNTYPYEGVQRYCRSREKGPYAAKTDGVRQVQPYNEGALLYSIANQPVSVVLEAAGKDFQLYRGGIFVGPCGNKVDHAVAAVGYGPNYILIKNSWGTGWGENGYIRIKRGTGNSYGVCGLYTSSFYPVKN
Method in brief: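 Papain incubated with inhibitor in 50 mM Tris-HCl, 2 mM EDTA, 5 mM fresh cysteine pH 7.5, 8-9% Me2SO, 23 °C. Aliquots assayed with Bz-Arg-AMC, fluorescence at ex 380/em 460 nm. kobs from ln v/v0 vs time. NI means no inhibition after 30 min.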

[5] = molecular target: T2, Chymotrypsin-like elastase family member 2A (Sus scrofa) (UniProt P08419); assay: The second order inhibition rate constant for the compound was measured against PPE; NI-No inhibition after 30 min of incubation of enzyme with inhibitor
T2 sequence (whole entry): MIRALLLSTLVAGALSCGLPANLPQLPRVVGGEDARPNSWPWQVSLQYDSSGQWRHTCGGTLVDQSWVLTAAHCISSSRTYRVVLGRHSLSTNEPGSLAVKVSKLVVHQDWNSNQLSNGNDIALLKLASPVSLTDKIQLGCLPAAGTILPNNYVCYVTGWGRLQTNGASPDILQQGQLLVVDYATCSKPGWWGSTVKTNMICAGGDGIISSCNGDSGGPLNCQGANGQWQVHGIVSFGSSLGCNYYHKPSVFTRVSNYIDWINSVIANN

[6] = molecular target: T3, Neutrophil elastase (Homo sapiens) (UniProt P08246); assay: The second order inhibition rate constant for the compound was measured against HLE; NI-No inhibition after 30 min of incubation of enzyme with inhibitor
T3 sequence (whole entry): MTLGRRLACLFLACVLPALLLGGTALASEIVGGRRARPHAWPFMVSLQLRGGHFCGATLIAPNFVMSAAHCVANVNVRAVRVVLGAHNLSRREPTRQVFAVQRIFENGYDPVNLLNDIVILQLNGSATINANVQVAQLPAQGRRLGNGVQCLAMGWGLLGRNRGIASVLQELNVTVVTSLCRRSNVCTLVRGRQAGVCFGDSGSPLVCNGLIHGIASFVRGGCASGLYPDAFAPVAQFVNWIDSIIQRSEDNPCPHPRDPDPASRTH

[7] = molecular target: Chymotrypsinogen A (Bos taurus) (UniProt P00766)
[8] = molecular target: T4, Choline O-acetyltransferase (Rattus norvegicus) (UniProt P32738)
T4 sequence (whole entry): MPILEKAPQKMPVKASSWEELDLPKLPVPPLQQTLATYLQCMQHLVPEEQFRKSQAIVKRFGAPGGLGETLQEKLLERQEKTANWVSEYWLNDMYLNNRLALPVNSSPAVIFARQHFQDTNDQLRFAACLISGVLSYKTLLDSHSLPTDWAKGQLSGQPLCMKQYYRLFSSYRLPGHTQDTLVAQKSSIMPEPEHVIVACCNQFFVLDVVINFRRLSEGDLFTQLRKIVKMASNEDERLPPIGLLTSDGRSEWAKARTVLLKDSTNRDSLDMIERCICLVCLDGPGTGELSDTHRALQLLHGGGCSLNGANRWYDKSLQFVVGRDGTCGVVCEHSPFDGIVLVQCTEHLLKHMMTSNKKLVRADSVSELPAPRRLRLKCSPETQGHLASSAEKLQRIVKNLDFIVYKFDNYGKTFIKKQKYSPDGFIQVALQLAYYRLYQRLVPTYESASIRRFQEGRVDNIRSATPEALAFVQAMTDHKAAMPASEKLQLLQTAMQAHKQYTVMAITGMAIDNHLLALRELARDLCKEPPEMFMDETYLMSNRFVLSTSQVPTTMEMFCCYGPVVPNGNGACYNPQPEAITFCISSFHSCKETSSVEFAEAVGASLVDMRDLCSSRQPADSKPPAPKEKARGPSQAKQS

C[C@H](N)C(=O)N1CCCCC1P(=O)(Oc1ccc(Cl)cc1)Oc1ccc(Cl)cc1 (some centres not stated) [listing 1 of 2 here]
T1/2 [1]: > 48 h

NCCCC[C@H](N)C(=O)N1CCCCC1P(=O)(Oc1ccccc1)Oc1ccccc1 (some centres not stated)
half-life [1]: > 48 h
K obs / 1 [2]: 4.2 M⁻¹ s⁻¹

C[C@H](N)C(=O)N1CCCCC1P(=O)(Oc1ccc(Cl)cc1)Oc1ccc(Cl)cc1 (some centres not stated) [listing 2 of 2 here]
K obs / 1 [2]: 1300 M⁻¹ s⁻¹

C[C@H](N)C(=O)N1CCCCC1P(=O)(Oc1ccc(Cl)cc1)Oc1ccc(Cl)cc1 (mixture of isomers) [listing 1 of 2 here]
half-life [1]: 67 h

C[C@H](N)C(=O)N1CCCCC1P(=O)(Oc1ccccc1)Oc1ccccc1 (some centres not stated)
half-life [1]: > 72 h
K obs / 1 [2]: 12.6 M⁻¹ s⁻¹

C[C@H](N)C(=O)N1CCC[C@H]1P(=O)(Oc1ccc(Cl)cc1)Oc1ccc(Cl)cc1
half-life [1]: 5.3 h
K obs / 1 [3]: 26 M⁻¹ s⁻¹
K obs / 1 [4]: No inhibition
K obs / 1 (Papain (Carica papaya)): No inhibition
K obs / 1 [2]: 28 M⁻¹ s⁻¹
K obs / 1 [5]: No inhibition
K obs / 1 [6]: No inhibition

C[C@H](N)C(=O)N1CCC[C@H]1P(=O)(Oc1ccccc1)Oc1ccccc1.Cl
half-life [1]: 23.1 h
K obs / 1 [4]: No inhibition
K obs / 1 (Papain (Carica papaya)): No inhibition
K obs / 1 [2]: 1.2 M⁻¹ s⁻¹
K obs / 1 [5]: No inhibition
K obs / 1 [7]: No inhibition
K obs / 1 [8]: No inhibition
K obs / 1 [6]: No inhibition

Br.Br.NCCCC[C@H](N)C(=O)N1CCC[C@H]1P(=O)(Oc1ccccc1)Oc1ccccc1
half-life [1]: 52 h
K obs / 1 [2]: 1.7 M⁻¹ s⁻¹

C[C@H](N)C(=O)N1CCCCC1P(=O)(Oc1ccc(Cl)cc1)Oc1ccc(Cl)cc1 (mixture of isomers) [listing 2 of 2 here]
K obs / 1 [3]: 18 M⁻¹ s⁻¹
K obs / 1 [4]: No inhibition
K obs / 1 (Papain (Carica papaya)): No inhibition
K obs / 1 [2]: 156 M⁻¹ s⁻¹
K obs / 1 [5]: No inhibition
K obs / 1 [6]: No inhibition

C[C@H](N)C(=O)N1CCCCC1P(=O)(Oc1ccc(F)cc1)Oc1ccc(F)cc1 (some centres not stated)
half-life [1]: 68 h
K obs / 1 [2]: 12 M⁻¹ s⁻¹
